rRNA inh HTS – inhibits bacterial ribosomal RNA function over humanized ribosomes | AID 720706 | 350,000 tested, 1.6% active | E. coli WT GFP vs humanized-ribosome RFP mutants, fluorescence, 24 h; hits give low values; DMSO median 0, no signal -100 | GFP signal change (wild-type ribosome), % (concentration not given with the values);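 active means significant combined selectivity score with lowered wild-type GFP, culture density cut under 30%, mutant RFP and density less affected; inactive means any of these conditions unmet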
CFTR F508del cor – CFTR F508del correction in bronchial cells; CFBE cells, YFP halide quenching; stimulated with forskolin plus potentiator P3; % fluorescence drop versus neutral controls; activity (quench increase), % at 7.58 µM; 350,000 tested, 0.36% active;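 active means mean added fluorescence quench of at least 8% versus neutral control, with both replicates also reaching 8%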;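 further: cells transiently co-express mutant CFTR-F508del with the halide-sensitive YFP; corrector assay measuring rescue of mutant channel to the surface after 24 h compound exposure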
SIRT5 inh – inhibitors of human sirtuin-5 desuccinylase; Q9NXA8; Purified SirT5, succinyl-peptide AMC, trypsin-coupled fluorescence; inhibition, % at 15 µM; 330,000 tested, 1.1% active; AID 652115; in the data active means inhibition above about 15%
Target sequence (Q9NXA8 whole entry, looked up): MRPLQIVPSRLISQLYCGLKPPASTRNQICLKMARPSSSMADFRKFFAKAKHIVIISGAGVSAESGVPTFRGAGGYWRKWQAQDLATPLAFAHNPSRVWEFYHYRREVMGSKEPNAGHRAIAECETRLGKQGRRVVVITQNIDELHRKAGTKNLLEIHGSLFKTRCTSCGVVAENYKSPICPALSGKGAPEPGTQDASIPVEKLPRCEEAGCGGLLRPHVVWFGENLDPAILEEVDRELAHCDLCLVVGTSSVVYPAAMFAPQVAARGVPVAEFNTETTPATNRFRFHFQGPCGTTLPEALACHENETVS
S100A4 MyoIIA – blocks human S100A4 binding to myosin IIA peptide. S100A4/TAMRA-MyoIIA peptide fluorescence polarization. inhibition, % at 10.7 µM. 360,000 tested, 0.14% active;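 active means mean inhibition of at least 70% across replicates, with every replicate also reaching that level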
Target sequence (P26447 whole entry, looked up): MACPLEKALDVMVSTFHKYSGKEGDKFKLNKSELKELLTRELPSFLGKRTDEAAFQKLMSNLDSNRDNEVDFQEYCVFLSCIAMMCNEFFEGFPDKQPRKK
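assay system = human S100A4 monomer with TAMRA-labelled myosin IIA peptide | also added = labelled myosin peptide probe, 5 nM | incubation = 5 min between mix addition and reading | control set = DMSO and TFP controls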
ERAP1 inh – blocks human ERAP1 aminopeptidase activity; Q9NZ08; recombinant ERAP1, Leu-AMC fluorescence, 60 min; inhibition, % at 10.7 µM; 340,000 tested, 0.15% active;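 active means mean replicate inhibition of at least 30%, or all replicates individually reaching that 30% level; inactive means mean below 30% and not every replicate reaching it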;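 further: 0% = neutral control wells and 100% = L-leucinethiol positive control wells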
* = called active by the depositor; . = not tested or not shown; ! = repeats disagree. In the library only some 3.1% were active in any assay of this set; here they are far more common.

SMILES	rRNA inh HTS	CFTR F508del cor	SIRT5 inh	S100A4 MyoIIA	ERAP1 inh
CCOc1ccc(N(C)S(=O)(=O)c2ccc(-c3cc(C)no3)s2)cc1	1.1	3.8	-2.8	3.0	-0.4
COCC(=O)N1C[C@H]2[C@@H](c3ccccc31)[C@@H](CO)N2Cc1ccccc1Cl	-3.4	1.8	-3.0	0.7	-0.1
COc1ccc(-c2cc(=O)oc3cc(OC(C)C(=O)NC(Cc4c[nH]c5ccc(O)cc45)C(=O)O)ccc23)cc1 (stereo not given)	.	-3.2	.	1.3	30.7*
Cc1cc2nc3ccc(N(C)C)cc3nc2cc1N	.	-0.3	-2.3	177.9*	3.0
CCN(CC)c1ccc(/C=N/NC(=O)c2cnccn2)cc1	12.1	11.1*	-0.8	5.8	18.3
COc1ccc(NS(=O)(=O)c2cccc(C(=O)N3CCCC(C)C3)c2)cc1 (stereo not given)	-7.8	1.8	19.5*	-4.1	2.1
C[C@H]1CN([C@@H](C)CO)C(=O)c2cccc(NC(=O)c3ccncc3)c2O[C@H]1CN(C)S(=O)(=O)c1cccs1	0.8	-2.9	1.7	0.0	-0.6
O=[N+]([O-])c1ccccc1CNC(Cc1ccccc1)c1ccccc1 (stereo not given)	-30.1*	-2.8	-2.9	3.5	-3.8
C[C@H]1CN([C@@H](C)CO)C(=O)Cc2cc(NS(=O)(=O)c3cn(C)cn3)ccc2O[C@H]1CN(C)S(=O)(=O)c1ccc(Cl)cc1	2.0	2.3	2.6	14.1	-1.1
Cc1ccc(CNc2nc(NC(C)C)nc3ccsc23)c(C)c1	-54.0	-0.1	20.8*	16.2	1.2
O=C(c1ccccc1F)N1C[C@H]2[C@@H](c3ccccc31)[C@H](CO)N2C(=O)c1ccncc1	0.4	-1.0	5.2	-4.1	-1.0
CNC[C@H]1Oc2ccc(NS(C)(=O)=O)cc2CC(=O)N(C)C[C@@H]1C	2.6	.	.	.	.
O=C(COc1cccc2cccnc12)N/N=C/c1cccn1-c1ccc(F)cc1	-41.5*	-1.2	1.6	-5.5	2.0
CC(C)(C)OC(=O)NCCC(=O)N/N=C/c1ccc2ncccc2c1	-3.7	.	-2.5	-5.2	-0.3
O=C(C1=C[C@@H](C2CC2)C[C@@H](OCc2ccc(CO)cc2)O1)N1CCCC1	.	2.1	2.8	1.3	2.0
CNC(=O)C[C@H]1CC[C@H]2[C@@H](COc3ccc(NC(=O)c4ccc5c(c4)OCO5)cc3C(=O)N2C)O1	1.5	-0.9	.	.	.
C[C@H](CO)N1C[C@H](C)[C@H](CN(C)C(=O)NC2CCCCC2)Oc2ccc(NC(=O)Nc3cccc4ccccc34)cc2C1=O	-7.6	2.5	.	-7.1	-0.5
Cc1ccc(N2C(=O)c3cccc4c([N+](=O)[O-])ccc(c34)C2=O)c2cccnc12	5.7	24.6*	1.1	3.9	0.4
COc1ccc(S(=O)(=O)N2c3ccc(F)cc3CCC2C)cc1 (stereo not given)	-28.2*	.	0.9	-0.5	2.7
O=C1Nc2ccccc2N=C(c2ccccc2)c2ccccc21	-28.0*	-0.5	-2.1	-0.5	0.8
COc1ccccc1C(=O)N=Nc1c(O)[nH]c2ccc([N+](=O)[O-])cc12	-1.1	1.1	3.2	-18.3	0.2
CC1=NCCN1CCNC(=O)Nc1cc(C)cc(C)c1	17.0	2.0	21.4*	-2.3	.
COc1ccc(NC(=O)N(C)C[C@H]2Oc3c(cccc3N(C)C)C(=O)N([C@@H](C)CO)C[C@@H]2C)cc1	-0.8	0.2	-2.9	25.1	1.1
C[C@@H]1CN([C@H](C)CO)S(=O)(=O)c2ccc(C#CC3CC3)cc2O[C@H]1CN(C)Cc1ccccn1	-25.9	16.7*	3.3	-1.3	2.1
CC(=O)NC(CC(=O)NCCOc1ccccc1F)c1ccccc1 (stereo not given)	4.3	2.6	-5.0	0.4	35.7*
SMILES	rRNA inh HTS	CFTR F508del cor	SIRT5 inh	S100A4 MyoIIA	ERAP1 inh
C[C@@H]1CN([C@@H](C)CO)S(=O)(=O)c2ccc(-c3ccncc3)cc2O[C@H]1CN(C)C(=O)C1CCCCC1	-3.1	1.2	.	.	.
C[C@H](CO)N1C[C@H](C)[C@H](CN(C)Cc2ccc(C(=O)O)cc2)Oc2ccc(NC(=O)Cn3cnnn3)cc2CC1=O	0.0	-3.6	13.4	-15.3	2.0
C[C@@H]1CN([C@@H](C)CO)C(=O)c2cc(NC(=O)c3ccccc3)ccc2O[C@@H](C)CCCCO[C@@H]1CN(C)C(=O)C1CCCCC1	-4.9	-2.2	4.1	-2.1	0.1
C[C@@H]1CN([C@@H](C)CO)S(=O)(=O)c2ccc(/C=C/c3ccccc3)cc2O[C@H]1CN(C)C(=O)NC1CCCCC1	-5.2	1.0	22.4*	-9.4	2.0
COc1ccc(C(=O)N2CCN(C(=O)C3COc4ccccc4O3)CC2)cc1 (stereo not given)	-0.2	1.6	-1.4	4.4	-0.9
CC(Sc1nc2ccccc2c(=O)n1C)C(=O)Nc1ccc2c(c1)OCCO2 (stereo not given)	0.9	24.8*	-0.1	-3.3	4.3
Cc1ccnc(N2C(=O)c3cccc4c([N+](=O)[O-])ccc(c34)C2=O)c1	69.8	22.6*	-4.1	-23.3	1.4
C[C@H]1CN([C@@H](C)CO)C(=O)Cc2cc(NS(=O)(=O)c3ccc(F)cc3)ccc2O[C@@H]1CN(C)Cc1ccc(C(F)(F)F)cc1	0.0	1.1	20.4*	17.4	-0.8
O=C(COc1ccc2c(c1)CCC2)NCc1ccc(Cl)cc1	-30.3*	.	-5.8	2.8	9.4
C[C@H](CO)N1C[C@H](C)[C@H](CN(C)Cc2ccc(C(=O)O)cc2)Oc2c(NS(=O)(=O)c3cn(C)cn3)cccc2C1=O	1.9	-1.1	10.9	-26.6	1.0
O=C(Nc1ccccc1)N[C@@H]1CC[C@H](CCNS(=O)(=O)c2cccc(F)c2)O[C@@H]1CO	-3.4	0.8	-0.8	-4.8	-1.1
C[C@@H]1CN([C@@H](C)CO)C(=O)c2cc(NS(=O)(=O)c3cn(C)cn3)ccc2O[C@@H](C)CCCCO[C@@H]1CN(C)C(=O)Cc1ccccc1	0.8	1.4	-1.0	-18.0	-2.9
Cc1ccc2nc(N3C(=O)C(O)=C(C(=O)c4ccco4)C3c3ccc(O)cc3)sc2c1 (stereo not given)	2.3	-1.4	1.6	-1.3	-2.2
O/N=C1\CCCc2ccc3ccccc3c21	-38.5*	0.5	-3.6	1.9	1.8
CCC(CO)Oc1cc(NCc2cccc(Cl)c2)c2ncn(C(C)C)c2c1 (stereo not given)	-22.0*	.	2.2	-16.9	-0.3
